Several values for one entry are separate records, joined by “and”; a condition that tells them apart may be missing. Identical values can stand only once.
System: Fibroblast
Assay: Multiplex assay against human fibroblast
Assay type: toxicity, cell-based
How it was run: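 On a CQ1 microscope at 37°C and 5% CO2, live cells were imaged after compound addition. They had been stained at seeding with Hoechst33342, BioTracker Green Microtubule Cytoskeleton Dye, MitoTracker Red and Annexin V Alexa Fluor 680. CellPathfinder machine-learning gating assigned cells to Hoechst high-intensity objects or normal cells, normal cells to healthy, pyknosed or fragmented nuclei, and pyknosed cells to mitotic or apoptotic. Tubulin, mitochondrial-mass and membrane-permeability phenotypes are per cents of healthy-nucleus cells.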

[1] = 12 h, 1 µM, compound concentration 1 uM
[2] = 12 h, 10 µM, compound concentration 10 uM
[3] = 24 h, 1 µM, compound concentration 1 uM
[4] = 24 h, 10 µM, compound concentration 10 uM
[5] = 48 h, 1 µM, compound concentration 1 uM
[6] = 48 h, 10 µM, compound concentration 10 uM

Compound: COc1cc2nc(N3CCN(C(=O)c4ccco4)CC3)nc(N)c2cc1OC.Cl [PRAZOSIN HYDROCHLORIDE]
- Population Apoptotic (%) [1]: 38% and 49%
- Population Fragmented Nuclei (%) [1]: 22% and 20%
- Population Healthy Nuclei (%) [1]: 57% and 52%
- Population Hoechst High Intensity Objects (%) [1]: 1% and 4%
- Population Membrane Permeable-Phenotype (%) [1]: 1% and 5%
- Population Mitochondria Different-Phenotype (%) [1]: 1% and 7%
- Population Mitotic Cells (%) [1]: 61% and 50%
- Population Normal (%) [1]: 98% and 95%
- Population Pyknosed Nuclei (%) [1]: 19% and 27%
- Population Tubulin-Different-Phenotype (%) [1]: 26% and 46%
- Total Cell Count [1]: 174 and 194
- Population Apoptotic (%) [2]: 44% and 31%
- Population Fragmented Nuclei (%) [2]: 23% and 35%
- Population Healthy Nuclei (%) [2]: 64% and 42%
- Population Hoechst High Intensity Objects (%) [2]: 1% and 5%
- Population Membrane Permeable-Phenotype (%) [2]: 0% and 9%
- Population Mitochondria Different-Phenotype (%) [2]: 7% and 3%
- Population Mitotic Cells (%) [2]: 56% and 68%
- Population Normal (%) [2]: 98% and 94%
- Population Pyknosed Nuclei (%) [2]: 12% and 21%
- Population Tubulin-Different-Phenotype (%) [2]: 49% and 65%
- Total Cell Count [2]: 198 and 155
- Population Apoptotic (%) [3]: 50% and 45%
- Population Fragmented Nuclei (%) [3]: 20%
- Population Healthy Nuclei (%) [3]: 63% and 57%
- Population Hoechst High Intensity Objects (%) [3]: 2% and 7%
- Population Membrane Permeable-Phenotype (%) [3]: 0% and 12%
- Population Mitochondria Different-Phenotype (%) [3]: 2% and 3%
- Population Mitotic Cells (%) [3]: 50% and 54%
- Population Normal (%) [3]: 97% and 92%
- Population Pyknosed Nuclei (%) [3]: 15% and 21%
- Population Tubulin-Different-Phenotype (%) [3]: 28% and 58%
- Total Cell Count [3]: 181 and 185
- Population Apoptotic (%) [4]: 46% and 61%
- Population Fragmented Nuclei (%) [4]: 23% and 35%
- Population Healthy Nuclei (%) [4]: 69% and 49%
- Population Hoechst High Intensity Objects (%) [4]: 3% and 7%
- Population Membrane Permeable-Phenotype (%) [4]: 0% and 10%
- Population Mitochondria Different-Phenotype (%) [4]: 6% and 11%
- Population Mitotic Cells (%) [4]: 53% and 38%
- Population Normal (%) [4]: 96% and 92%
- Population Pyknosed Nuclei (%) [4]: 6% and 15%
- Population Tubulin-Different-Phenotype (%) [4]: 45% and 73%
- Total Cell Count [4]: 201 and 152
- Population Apoptotic (%) [5]: 52% and 66%
- Population Fragmented Nuclei (%) [5]: 24% and 29%
- Population Healthy Nuclei (%) [5]: 62% and 56%
- Population Hoechst High Intensity Objects (%) [5]: 3%
- Population Membrane Permeable-Phenotype (%) [5]: 0% and 8%
- Population Mitochondria Different-Phenotype (%) [5]: 1% and 6%
- Population Mitotic Cells (%) [5]: 47% and 33%
- Population Normal (%) [5]: 96%
- Population Pyknosed Nuclei (%) [5]: 13% and 14%
- Population Tubulin-Different-Phenotype (%) [5]: 22% and 57%
- Total Cell Count [5]: 182 and 197
- Population Apoptotic (%) [6]: 66% and 46%
- Population Fragmented Nuclei (%) [6]: 25% and 42%
- Population Healthy Nuclei (%) [6]: 68% and 49%
- Population Hoechst High Intensity Objects (%) [6]: 1% and 5%
- Population Membrane Permeable-Phenotype (%) [6]: 0% and 5%
- Population Mitochondria Different-Phenotype (%) [6]: 4% and 5%
- Population Mitotic Cells (%) [6]: 33% and 53%
- Population Normal (%) [6]: 98% and 94%
- Population Pyknosed Nuclei (%) [6]: 6% and 8%
- Population Tubulin-Different-Phenotype (%) [6]: 32% and 48%
- Total Cell Count [6]: 201 and 170

Compound: Oc1c(CN2CCN(c3ccccn3)CC2)cc(Cl)c2cccnc12
- Population Apoptotic (%) [1]: 73% and 57%
- Population Fragmented Nuclei (%) [1]: 17% and 27%
- Population Healthy Nuclei (%) [1]: 68% and 54%
- Population Hoechst High Intensity Objects (%) [1]: 4% and 5%
- Population Membrane Permeable-Phenotype (%) [1]: 1% and 8%
- Population Mitochondria Different-Phenotype (%) [1]: 0% and 6%
- Population Mitotic Cells (%) [1]: 26% and 42%
- Population Normal (%) [1]: 95% and 94%
- Population Pyknosed Nuclei (%) [1]: 14% and 18%
- Population Tubulin-Different-Phenotype (%) [1]: 27% and 43%
- Total Cell Count [1]: 168 and 152
- Population Apoptotic (%) [2]: 41% and 33%
- Population Fragmented Nuclei (%) [2]: 17% and 25%
- Population Healthy Nuclei (%) [2]: 54% and 58%
- Population Hoechst High Intensity Objects (%) [2]: 5% and 2%
- Population Membrane Permeable-Phenotype (%) [2]: 0% and 2%
- Population Mitochondria Different-Phenotype (%) [2]: 25% and 9%
- Population Mitotic Cells (%) [2]: 58% and 66%
- Population Normal (%) [2]: 94% and 97%
- Population Pyknosed Nuclei (%) [2]: 27% and 16%
- Population Tubulin-Different-Phenotype (%) [2]: 67% and 62%
- Total Cell Count [2]: 130 and 131
- Population Apoptotic (%) [3]: 50% and 45%
- Population Fragmented Nuclei (%) [3]: 19% and 29%
- Population Healthy Nuclei (%) [3]: 67% and 56%
- Population Hoechst High Intensity Objects (%) [3]: 3% and 5%
- Population Membrane Permeable-Phenotype (%) [3]: 0% and 8%
- Population Mitochondria Different-Phenotype (%) [3]: 3% and 7%
- Population Mitotic Cells (%) [3]: 50% and 55%
- Population Normal (%) [3]: 96% and 94%
- Population Pyknosed Nuclei (%) [3]: 13%
- Population Tubulin-Different-Phenotype (%) [3]: 30% and 47%
- Total Cell Count [3]: 174 and 153
- Population Apoptotic (%) [4]: 89% and 56%
- Population Fragmented Nuclei (%) [4]: 26% and 35%
- Population Healthy Nuclei (%) [4]: 46% and 41%
- Population Hoechst High Intensity Objects (%) [4]: 0% and 2%
- Population Membrane Permeable-Phenotype (%) [4]: 1%
- Population Mitochondria Different-Phenotype (%) [4]: 15% and 11%
- Population Normal (%) [4]: 100% and 97%
- Population Pyknosed Nuclei (%) [4]: 27% and 22%
- Population Tubulin-Different-Phenotype (%) [4]: 57% and 68%
- Total Cell Count [4]: 139 and 134
- Population Apoptotic (%) [5]: 54% and 70%
- Population Fragmented Nuclei (%) [5]: 17% and 25%
- Population Healthy Nuclei (%) [5]: 67% and 66%
- Population Hoechst High Intensity Objects (%) [5]: 5% and 0%
- Population Membrane Permeable-Phenotype (%) [5]: 1% and 4%
- Population Mitochondria Different-Phenotype (%) [5]: 1% and 4%
- Population Mitotic Cells (%) [5]: 45% and 30%
- Population Normal (%) [5]: 94% and 99%
- Population Pyknosed Nuclei (%) [5]: 14% and 7%
- Population Tubulin-Different-Phenotype (%) [5]: 35% and 37%
- Total Cell Count [5]: 158 and 137
- Population Apoptotic (%) [6]: 85% and 78%
- Population Fragmented Nuclei (%) [6]: 31% and 34%
- Population Healthy Nuclei (%) [6]: 32% and 41%
- Population Hoechst High Intensity Objects (%) [6]: 2%
- Population Membrane Permeable-Phenotype (%) [6]: 0% and 1%
- Population Mitochondria Different-Phenotype (%) [6]: 9% and 7%
- Population Mitotic Cells (%) [6]: 14% and 21%
- Population Normal (%) [6]: 97%
- Population Pyknosed Nuclei (%) [6]: 35% and 24%
- Population Tubulin-Different-Phenotype (%) [6]: 38% and 65%
- Total Cell Count [6]: 137
